In ChEMBL document CHEMBL1649390, “New (RS)-benzoxazepin-purines with antitumour activity: The chiral switch from (RS)-2,6-dichloro-9-[1-(p-nitrobenzenesulfonyl)-1,2,3,5-tetrahydro-4,1-benzoxazepin-3-yl]-9H-purine” (Eur J Med Chem, 2011):

Experiments:
MCF7 [1] = test: Cytotoxicity against human MCF7 cells expressing wild type p53 and ras mutant […]; format: functional, cell-based
MDA-MB-231 [2] = test: Cytotoxicity against human MDA-MB-231 cells expressing high level of p53 […]; format: functional, cell-based
[3] = Cell cycle arrest in human MCF10A cells assessed as accumulation at G0/G1 phase after 48 hrs using propidium iodide staining by flow cytometry (reference value: 65.70 +/- 1.14 %); format: ADME, cell-based; conditions: mcf-10a
[4] = Cell cycle arrest in human MCF10A cells assessed as accumulation at G2/M phase after 48 hrs using propidium iodide staining by flow cytometry (reference value: 12.55 +/- 0.68 %); format: ADME, cell-based; conditions: mcf-10a
[5] = Cell cycle arrest in human MCF10A cells assessed as accumulation at S phase after 48 hrs using propidium iodide staining by flow cytometry (reference value: 21.78 +/- 0.46 %); format: ADME, cell-based; conditions: mcf-10a
MCF7 [6] = test: Cell cycle arrest in human MCF7 cells assessed as accumulation at G0/G1 phase after 48 hrs using propidium iodide staining by flow cytometry (reference value: 89.88 +/- 1.73 %); format: functional
MCF7 [7] = test: Cell cycle arrest in human MCF7 cells assessed as accumulation at G2/M phase after 48 hrs using propidium iodide staining by flow cytometry (reference value: 1.57 +/- 2.12 %); format: functional
MCF7 [8] = test: Cell cycle arrest in human MCF7 cells assessed as accumulation at S phase after 48 hrs using propidium iodide staining by flow cytometry (reference value: 8.55 +/- 0.40 %); format: functional
MDA-MB-231 [9] = test: Cell cycle arrest in human MDA-MB-231 cells assessed as accumulation at G0/G1 phase after 48 hrs using propidium iodide staining by flow cytometry (reference value: 42.06 +/- 0.01 %); format: functional
MDA-MB-231 [10] = test: Cell cycle arrest in human MDA-MB-231 cells assessed as accumulation at G2/M phase after 48 hrs using propidium iodide staining by flow cytometry (reference value: 31.59 +/- 0.03 %); format: functional
MDA-MB-231 [11] = test: Cell cycle arrest in human MDA-MB-231 cells assessed as accumulation at S phase after 48 hrs using propidium iodide staining by flow cytometry (reference value: 26.35 +/- 0.03 %); format: functional
MCF7 [12] = test: Induction of apoptosis in human MCF7 cells assessed as cell viability at IC50 concentration after 24 hrs using V-FITC and propidium iodide staining by flow cytometry (reference value: 90.42 +/- 0.63 %); format: functional
MCF7 [13] = test: Induction of apoptosis in human MCF7 cells assessed as necrotic cells at IC50 concentration after 24 hrs using V-FITC and propidium iodide staining by flow cytometry (reference value: 9.55 +/- 0.21 %); format: functional
MCF7 [14] = test: Induction of apoptosis in human MCF7 cells assessed as early apoptotic cells at IC50 concentration after 24 hrs using V-FITC and propidium iodide staining by flow cytometry relative to control; format: functional
MCF7 [15] = test: Induction of apoptosis in human MCF7 cells assessed as late apoptotic cells at IC50 concentration after 24 hrs using V-FITC and propidium iodide staining by flow cytometry (reference value: 0.03 +/- 0.01 %); format: functional
MCF7 [16] = test: Induction of apoptosis in human MCF7 cells assessed as necrotic cells at IC50 concentration after 48 hrs using V-FITC and propidium iodide staining by flow cytometry (reference value: 12.61 +/- 7.50 %); format: functional
MCF7 [17] = test: Induction of apoptosis in human MCF7 cells assessed as early apoptotic cells at IC50 concentration after 48 hrs using V-FITC and propidium iodide staining by flow cytometry relative to control; format: functional
MCF7 [18] = test: Induction of apoptosis in human MCF7 cells assessed as late apoptotic cells at IC50 concentration after 24 hrs using V-FITC and propidium iodide staining by flow cytometry (reference value: 1.11 +/- 0.24 %); format: functional
MCF7 [19] = test: Induction of apoptosis in human MCF7 cells assessed as viable cells at IC50 concentration after 48 hrs using V-FITC and propidium iodide staining by flow cytometry (reference value: 86.26 +/- 7.25 %)
[20] = Cytotoxicity against human MCF10A cells […] by SRB assay; format: cell-based; conditions: MCF-10A
[21] = Therapeutic index, ratio of IC50 for human MCF10A cells to IC50 for human MCF7 cells expressing wild type p53 and ras mutant; format: cell-based; conditions: MCF10A cells versus MCF7 cells (wild type p53, ras mutant), read-out: Ratio IC50
In short: (§1)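 Ratio of IC50 in non-tumour MCF-10A to IC50 in the tumour line, both from the SRB growth assay described for cytotoxicity.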

[22] = Therapeutic index, ratio of IC50 for human MCF10A cells to IC50 for human MDA-MB-231 cells expressing high level of p53; format: cell-based; conditions: MCF10A cells versus MDA-MB-231 cells (high level of p53), read-out: Ratio IC50; in short: as §1

SMILES	IC50 (MCF7 [1]) [nM]	IC50 (MDA-MB-231 [2]) [nM]	Activity (MCF7 [12]) [%]	Activity (MCF7 [13]) [%]	Activity (MCF7 [14]) [%]	Activity (MCF7 [15]) [%]	Activity (MCF7 [16]) [%]	Activity (MCF7 [17]) [%]	Activity (MCF7 [18]) [%]	viability (MCF7 [19]) [%]	IC50 [20] [nM]	selectivity ratio [21]	selectivity ratio [22]	other results
O=[N+]([O-])c1ccc(S(=O)(=O)N2C[C@H](n3cnc4c(Cl)nc(Cl)nc43)OCc3ccccc32)cc1	190	110	88.56	10.23	0.68	0.51	2.94	41.99	10.51	44.55	–	–	–	Activity [3]: 65.33%; Activity [4]: 12.68%; Activity [5]: 22%; Activity (MCF7 [6]): 87.22%; Activity (MCF7 [7]): 1.22%; Activity (MCF7 [8]): 11.06%; Activity (MDA-MB-231 [9]): 50.78%; Activity (MDA-MB-231 [10]): 46.24%; Activity (MDA-MB-231 [11]): 2.98%
O=[N+]([O-])c1ccc(S(=O)(=O)N2C[C@@H](n3cnc4c(Cl)nc(Cl)nc43)OCc3ccccc32)cc1	100	110	89.36	10.37	0.1	0.34	1.84	28.82	5.35	63.98	–	–	–	Activity [3]: 64.22%; Activity [4]: 10.76%; Activity [5]: 25.02%; Activity (MCF7 [6]): 89.02%; Activity (MCF7 [7]): 3.1%; Activity (MCF7 [8]): 7.88%; Activity (MDA-MB-231 [9]): 39.97%; Activity (MDA-MB-231 [10]): 30.67%; Activity (MDA-MB-231 [11]): 29.37%
Cc1cn(C2CN(S(=O)(=O)c3ccc([N+](=O)[O-])cc3)c3ccccc3CO2)c(=O)[nH]c1=O (stereo not drawn)	39800	–	–	–	–	–	–	–	–	–	–	–	–	–
O=[N+]([O-])c1ccccc1S(=O)(=O)N1CC(n2cnc3c(Cl)nc(Cl)nc32)OCc2ccccc21 (racemic)	383	280	91.65	8.33	0.01	0.01	3.43	19.61	2.64	74.31	1530	4	5.5	–
O=[N+]([O-])c1ccc(S(=O)(=O)N2CC(n3cnc4c(Br)ncnc43)OCc3ccccc32)cc1 (racemic)	1230	–	95.7	4.26	0.01	0.01	10.92	35.64	2.4	51.04	–	–	–	–
O=[N+]([O-])c1ccccc1S(=O)(=O)N1CC(n2cnc3c(Br)ncnc32)OCc2ccccc21 (racemic)	3620	–	91.95	8.04	0	0	3.76	24.43	4.19	67.6	–	–	–	–
O=[N+]([O-])c1ccccc1S(=O)(=O)N1CC(n2cnc3c(I)nc(Cl)nc32)OCc2ccccc21 (racemic)	610	256	92.22	7.69	0	0.08	8.08	24.27	9.33	58.32	351	0.57	1.37	Activity [3]: 66.69%; Activity [4]: 11.34%; Activity [5]: 21.98%; Activity (MCF7 [6]): 84.1%; Activity (MCF7 [7]): 6.38%; Activity (MCF7 [8]): 9.53%; Activity (MDA-MB-231 [9]): 40.38%; Activity (MDA-MB-231 [10]): 30.3%; Activity (MDA-MB-231 [11]): 28.82%
Nc1ccccc1S(=O)(=O)N1CC(n2cnc3c(Cl)nc(Cl)nc32)OCc2ccccc21 (racemic)	820	467	82.1	17.61	0.02	0.28	1.99	18.89	2.77	76.34	1520	1.85	3.25	–
O=S(=O)(c1ccccc1NO)N1CC(n2cnc3c(Cl)nc(Cl)nc32)OCc2ccccc21 (racemic)	1530	487	90.86	9.11	0	0.11	5.52	18.73	4.92	70.82	1230	0.8	2.53	–
c1ccc(Sc2nc(Sc3ccccc3)c3ncn(C4CNc5ccccc5CO4)c3n2)cc1 (racemic)	9710	–	87.29	12.68	0	0.07	4.98	18.64	4.52	71.84	–	–	–	–
Clc1nc(Sc2ccccc2)c2ncn(C3CNc4ccccc4CO3)c2n1 (racemic)	13800	–	83.09	7.55	0.07	0.07	4.01	15.81	3.88	76.3	–	–	–	–
COC(CN(c1ccccc1CO)S(=O)(=O)c1ccc([N+](=O)[O-])cc1)n1cnc2c(Cl)nc(Cl)nc21 (racemic)	355	409	94.76	4.88	0.02	0.18	4.81	43.3	2.17	49.71	1860	5.25	4.55	–
O=[N+]([O-])c1ccccc1S(=O)(=O)N1CC(n2cnc3nc(Cl)nc(Cl)c32)OCc2ccccc21 (racemic)	990	318	95.03	4.94	0.02	0.02	2.48	13.93	3.8	79.78	1260	1.27	4	–
Cc1cn(C2CS(=O)(=O)c3ccccc3CO2)c(=O)[nH]c1=O (racemic)	12700	–	–	–	–	–	–	–	–	–	–	–	–	–
Cc1cn(C2C[S+]([O-])c3ccccc3CO2)c(=O)[nH]c1=O (racemic)	30000	–	–	–	–	–	–	–	–	–	–	–	–	–
Cc1cn(C2CN(S(=O)(=O)c3ccccc3[N+](=O)[O-])c3ccccc3CO2)c(=O)[nH]c1=O (racemic)	45200	–	–	–	–	–	–	–	–	–	–	–	–	–
O=c1[nH]cc(F)c(=O)[nH]1 [FLUOROURACIL]	–	–	–	–	–	–	–	–	–	–	–	–	–	Activity [3]: 34.2%; Activity [4]: 9.56%; Activity [5]: 55.74%; Activity (MCF7 [6]): 87.4%; Activity (MCF7 [7]): 8.06%; Activity (MCF7 [8]): 6.06%; Activity (MDA-MB-231 [9]): 38.98%; Activity (MDA-MB-231 [10]): 25.63%; Activity (MDA-MB-231 [11]): 35.39%
CC(=O)O[C@H]1C(=O)[C@@]2(C)[C@H]([C@H](OC(=O)c3ccccc3)[C@]3(O)C[C@H](OC(=O)[C@H](O)[C@@H](NC(=O)c4ccccc4)c4ccccc4)C(C)=C1C3(C)C)[C@]1(OC(C)=O)CO[C@@H]1C[C@@H]2O [PACLITAXEL]	–	–	–	–	–	–	–	–	–	–	–	–	–	Activity [3]: 36.76%; Activity [4]: 23.5%; Activity [5]: 39.75%; Activity (MCF7 [6]): 62.48%; Activity (MCF7 [7]): 18.5%; Activity (MCF7 [8]): 19.01%; Activity (MDA-MB-231 [9]): 100%; Activity (MDA-MB-231 [10]): 0%; Activity (MDA-MB-231 [11]): 0%
